# Screens deposited in PubChem by several laboratories.
# Rows were chosen to be rich in hits. Some 4.8% of all compounds tested hit in one or more screens of this group.
# UCH37 inh – blocks the human deubiquitinase UCH37; inhibition, % (test concentration not listed); purified proteasome/UCH37, Ub-AMC cleavage fluorescence; actives 0.33% (n = 330,000); Q9Y5K5; AID 588478;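 active means mean inhibition over replicate wells above about 20%, limit read from the data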;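 further: 0% = compound-free wells with enzyme and 100% = wells lacking proteasome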
# Target sequence (Q9Y5K5 whole entry, looked up): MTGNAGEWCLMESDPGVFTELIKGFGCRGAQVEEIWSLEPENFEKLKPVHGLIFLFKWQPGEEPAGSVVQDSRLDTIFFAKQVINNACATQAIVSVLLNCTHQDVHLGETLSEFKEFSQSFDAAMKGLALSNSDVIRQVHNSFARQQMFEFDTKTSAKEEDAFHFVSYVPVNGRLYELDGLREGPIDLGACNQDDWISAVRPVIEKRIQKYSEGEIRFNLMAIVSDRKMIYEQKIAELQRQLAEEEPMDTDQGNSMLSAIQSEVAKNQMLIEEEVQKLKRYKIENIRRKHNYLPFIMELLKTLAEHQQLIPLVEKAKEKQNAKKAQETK
#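 Material: Human UCH37 enzyme supplied as purified proteasome complex | Schedule: 30 min preincubation with enzyme, 25 min cleavage at room temperature | Detection: AMC fluorescence 355/460 nm | Measure: % inhibition of Ub-AMC cleavage fluorescence | Controls: Wells without proteasome as full block, compound-free enzyme plus substrate as uninhibited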
# PAFAH2 FP inh – PAFAH2 (human) inhibition; Q99487; recombinant PAFAH2, FP-rhodamine activity probe, fluorescence polarization; inhibition, % at 3.39 µM; actives 0.99% (n = 340,000);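 active means inhibition above the mean over all tested compounds plus 3 SD, cut at about 30% in these data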;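 further: inhibitors block probe labeling of enzyme so polarization drops; 0% = enzyme with DMSO and 100% = wells lacking PAFAH2 protein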
# NR3A LBD binder – modulates the human NR3A ligand-binding domain; NR3A LBD differential scanning fluorimetry, Tm shift; 0% = protein alone, 100% = glycine-bound protein; Tm shift relative to glycine control, % at 25 µM; actives 2.5% (n = 340,000); AID 1259313;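 active means melting temperature shift of at least 10% of the positive control shift, at one fixed dose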
# PAFAH1B2 FP inh – inhibitors of human PAFAH1B2. actives 1.2% (n = 340,000). AID 492953. P68402. recombinant PAFAH1B2, FP-rhodamine activity probe, fluorescence polarization. inhibition, % at 3.39 µM;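 active means inhibition above the mean of all tested compounds plus 3 SD, cut at about 24% in these data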;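 further: 0% = enzyme with DMSO and 100% = wells lacking PAFAH1B2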
# pPAFAH FP inh – pPAFAH (human) enzyme inhibition. AID 463082. inhibition, % at 3.39 µM. recombinant pPAFAH, FP-rhodamine probe fluorescence polarization. actives 1.5% (n = 330,000);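 active means inhibition above the mean inhibition across the screen plus 3 SD, cut at about 25% in these data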;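 further: inhibitors block binding of the rhodamine activity-based probe so polarization drops; 0% = enzyme with DMSO and 100% = wells lacking pPAFAH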
# PAFAH1B3 FP inh – PAFAH1B3 (human) inhibition. recombinant PAFAH1B3, FP-rhodamine probe, fluorescence polarization. inhibition, % at 3.39 µM. actives 0.28% (n = 340,000);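 active means inhibition above the screen-wide average of all tested compounds plus 3 SD, cut at about 25% in these data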;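 further: 0% = enzyme with DMSO only and 100% = wells lacking PAFAH1B3 protein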
# Target sequence (Q15102 whole entry, looked up): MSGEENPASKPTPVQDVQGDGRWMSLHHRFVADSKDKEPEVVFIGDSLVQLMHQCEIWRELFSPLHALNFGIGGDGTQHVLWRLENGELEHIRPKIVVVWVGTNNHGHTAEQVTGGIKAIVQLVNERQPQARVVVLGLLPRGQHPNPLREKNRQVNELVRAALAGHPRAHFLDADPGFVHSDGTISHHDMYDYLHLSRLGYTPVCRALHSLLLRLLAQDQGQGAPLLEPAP
# * = called active by the depositor; . = not tested or not shown.
SMILES,UCH37 inh,PAFAH2 FP inh,NR3A LBD binder,PAFAH1B2 FP inh,pPAFAH FP inh,PAFAH1B3 FP inh
O=C(CCN1C(=O)C2C3C=CC(C3)C2C1=O)N1CCCCC1 (centres undefined),3,0,-2,0,2,4
O=C(COC(=O)/C=C/c1ccc(F)cc1)Nc1ccc(S(=O)(=O)N2CCOCC2)cc1,1,4,-7,2,3,4
Cc1ccc(NS(=O)(=O)c2cc(NC(=O)c3ccc4c(c3)NC(=O)CS4)ccc2C)c(C)c1,3,-68,22*,-11,-29,-4
C[C@H](CO)N1C[C@H](C)[C@@H](CN(C)S(=O)(=O)c2cccs2)Oc2ccc(NC(=O)Nc3ccc(C(F)(F)F)cc3)cc2C1=O,-3,-96,23*,-40,-29,-82
FC(F)C(F)(F)Oc1cccc(-c2n[nH]c(=S)n2Cc2ccccc2)c1,1,-5,21*,15,.,7
CCOC(=O)c1ccc(NC(=O)Nc2ccc3c(c2)OCCO3)cc1,-3,0,14*,2,8,5
C(=N\Nc1nc(-c2ccccc2)cs1)/c1ccncc1,.,6,-16,9,11,9
C/C=C/c1ccc(OCCCCOc2ccccc2C(C)=O)c(OC)c1,2,2,18*,1,6,10
O=C(N/C=C/c1ccco1)Nc1cccc(Cl)c1,-3,.,3,.,27*,.
O=C(N/N=C/c1cn(-c2cccs2)nc1-c1ccccc1)c1ccc(O)cc1,.,-34,12*,-6,-34,14
CCN1C(=O)C(F)(CC)C(=O)c2ccccc21 (centres undefined),3,-3,13*,-3,1,-5
COc1ccc(N2CCN(C(=O)c3cn(CC4CCCCC4)nn3)CC2)cc1,-1,9,0,1,28*,-1
C#CCOCCOCCOCCNc1nc(N2CCN(C(=O)CCCCCCCCCCNC(=O)[C@H](CCCCN)n3cc(CCCC(=O)O)nn3)CC2)nc(N2CCN(C(=O)CCCCCCCCCCNC(=O)[C@H](CCCN=C(N)N)n3cc(C[C@@H](C)CC)nn3)CC2)n1,2,-6,23*,1,-1,8
Cc1onc(-c2ccccc2Cl)c1C(=O)OCC(=O)N1CCC(C)CC1,1,5,9,5,10,4
O=C(COc1ccccc1)Nc1cccc(-c2nn[nH]n2)c1,2,-4,7,8,-2,7
O=[N+]([O-])c1ccc(NN=Cc2ccc(O)c(O)c2O)c(S(=O)(=O)N2CCOCC2)c1,3,.,.,.,.,.
CC(C)COc1ccc(C(=NO)c2ccccc2)cc1,3,.,.,.,.,.
O=C(CNC(=O)c1ccco1)NN=Cc1cccs1,6,.,.,.,.,.
Cc1ccc(C(=O)c2coc3c2C(=O)C(=O)c2ccccc2-3)cc1,6,0,1,6,11,0
COCCN(C(=O)CCc1ccccc1OC)c1nnc(-c2cccnc2)s1,4,6,-2,6,25*,2
Cc1ccc(SCc2[nH]nc3c2C(c2ccc(C)o2)C(C#N)=C(N)O3)cc1 (centres undefined),6,13,-9,21,0,3
O=C(N/N=C/c1ccc(F)cc1)c1cc(-c2ccco2)nc2ccccc12,.,5,-4,-2,30*,13
CC1=Nc2ccc(C)cc2/C1=C/c1c(N)n2oc(C)cc2nc1=O,-10,-26,-5,-13,-15,-17
COc1cc2nc(CN(CCC(C)C)Cc3nc4cc(OC)c(OC)cc4c(=O)[nH]3)[nH]c(=O)c2cc1OC,-2,-7,11*,4,1,6
Cc1cc(NC(=O)CSc2nc3c(sc4ccccc43)c(=O)n2CCc2ccccc2)n[nH]1,-8,-50,27*,-25,-2,-42
SMILES,UCH37 inh,PAFAH2 FP inh,NR3A LBD binder,PAFAH1B2 FP inh,pPAFAH FP inh,PAFAH1B3 FP inh
CNc1ccc(Br)cc(C(=O)/C=C/c2cccc(OC)c2OC)c1=O,14,13,-1,5,20,6
CC(=NNC(=O)c1nnn(-c2nonc2N)c1C(C)C)c1ccncc1,1,.,.,.,.,.
Cc1ccc(NS(=O)(=O)c2ccc(C(=O)NCC(c3ccco3)N3CCCCC3)cc2)cc1 (centres undefined),3,1,2,4,30*,3
O=C(N/C(=C/c1ccc(Cl)cc1)c1nc2ccccc2[nH]1)c1ccco1,-64,-2,0,0,23,6
O=C(CNC(=O)c1cccc(Br)c1)NN=Cc1cc(Br)cc(Br)c1O,0,.,.,.,.,.
Cc1ccc(-c2nc(Nc3cccc(O)c3)c3ccccc3n2)cc1,-65,-9,42*,-3,-2,10
O=C(Nc1ccc2oc(=O)ccc2c1)c1ccc2ccccc2c1,-9,-6,34*,1,-6,5
Cc1ccc(S(=O)(=O)N2CCN(CC(=O)NC3CCCc4ccccc43)CC2)cc1C (centres undefined),4,9,-1,4,2,2
COc1ccc(Cc2nnc(SCC(=O)NC3CCCC3)o2)cc1,1,-5,19*,4,-3,0
Cc1ccnc(NC(=O)CCC(=O)N(CC(=O)NCC2CCCO2)Cc2ccc(F)cc2)c1 (centres undefined),0,-5,11*,-2,3,6
Cc1cc(OCC(=O)Nc2ccc(N3CCN(C)CC3)cc2)ccc1Cl,4,-5,0,-4,8,-3
CC1CCN(S(=O)(=O)c2cccc(C(N)=O)c2)CC1,4,2,-2,26*,-1,0
N#CCCn1cc(/C=C2\NC(=S)N(c3ccccc3)C2=O)c(-c2ccc(F)cc2)n1,9,2,10*,2,5,1
CC(C)(C)OC(=O)NCCCCC1=CC2=CC(=O)C(C)(OC(=O)c3ccco3)C(=O)C2=CO1 (centres undefined),.,.,.,.,43*,.
COc1ccc(O)c(-c2cc(C(F)(F)C(F)F)nc(-c3ccccc3)n2)c1,-3,-1,-4,6,0,8
CCOc1ccc(Nc2nc(NCc3ccco3)nc(N)c2[N+](=O)[O-])cc1,8,0,12*,2,2,10
CCOC(=O)c1c(N=CN(C)C)sc(C=NNc2ccccc2)c1-c1ccccc1Cl,-5,.,.,.,.,.
S=C(c1ccccc1)N(c1ccccc1)c1ccccc1,7,1,-2,38*,6,4
S=c1[nH]nc(-c2cc(-c3ccccc3)n[nH]2)n1N=Cc1c(Cl)cccc1Cl,10,.,.,.,.,.
Cc1nn(-c2ccccc2)c(N2CCCC2)c1/C=N/Nc1ccc(S(N)(=O)=O)cc1[N+](=O)[O-],.,5,-10,21,3,14
CN(CC(=O)Nc1ccc(Cl)c(Cl)c1)C(=O)C12CC3CC(CC(C3)C1)C2,3,-10,6,26*,1,6
COc1ccc(OC)c2[nH]c(C(=O)NN=Cc3ccccc3O)cc12,-12,.,.,.,.,.
Fc1ccc(-c2n[nH]c(=S)n2Cc2ccccc2)cc1,0,-5,0,28*,2,8
O=c1c(Cc2ccc(Cl)cc2Cl)c(O)ccn1CC(F)(F)F,4,-1,-1,15,-3,5
O=C(Cc1ccccc1)NN=Cc1ccc(-c2ccc([N+](=O)[O-])cc2)o1,1,.,.,.,.,.
